In ChEMBL document CHEMBL1158339, “Synthesis and anti-microbial screening of some Schiff bases of 3-amino-6,8-dibromo-2-phenylquinazolin-4(3H)-ones” (2009):
In brackets after ≈: the same amount, converted by molar mass.

What was measured:
Pseudomonas aeruginosa [1] = assay: Antibacterial activity against Pseudomonas aeruginosa ATCC 2853 after 24 hrs by agar streak dilution method; format: functional; conditions: ATCC 2853, 24 h
Outline: (§1)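 Agar streak dilution MIC. Stock […] in dimethyl formamide. Graded quantities go into molten sterile nutrient agar, poured at 40–50 °C to 3–4 mm depth and left to solidify. Plates are streaked with about 10⁵ cfu/ml bacterial suspension and incubated 24 h at 37 °C. MIC is the lowest concentration with no visible growth.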

Aspergillus niger [2] = assay: Antifungal activity against Aspergillus niger ATCC 9029 after 48 hrs by agar streak dilution method; format: functional; conditions: ATCC 9029, 48 h
Outline: (§2)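 Fungal agar streak dilution. Stock […] in dimethyl formamide. Graded quantities go into molten sterile Sabouraud dextrose agar, poured at 40–50 °C to 3–4 mm depth and left to solidify. Plates are inoculated with about 10⁵ cfu/ml suspension and incubated 48 h at 37 °C. MIC is the lowest concentration with no visible growth.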

Aspergillus niger [3] = assay: Antifungal activity against Aspergillus niger ATCC 9029 after 48 hrs by paper disk diffusion technique; format: functional
Outline: (§3)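 Fungal disc diffusion. Autoclaved (120 °C, 30 min) medium is inoculated at 40–50 °C with 1 ml/100 ml of a 10⁵ cfu/ml McFarland-matched suspension and poured to 3–4 mm. Compound-impregnated paper discs in dimethyl formamide are applied. Plates are held 1 h at room temperature, then incubated 48 h at 37 °C.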

Escherichia coli [4] = assay: Antibacterial activity against Escherichia coli ATCC 25922 after 24 hrs by agar streak dilution method; format: functional; conditions: ATCC 25922, 24 h; outline: as §1
Aspergillus fumigatus [5] = assay: Antifungal activity against Aspergillus fumigatus ATCC 46645 after 48 hrs by agar streak dilution method; format: functional; conditions: ATCC 46645, 48 h; outline: as §2
[6] = test system: Staphylococcus epidermidis; assay: Antibacterial activity against Staphylococcus epidermidis ATCC 155 after 24 hrs by agar streak dilution method; format: functional; conditions: ATCC 155, 24 h; outline: as §1
Escherichia coli [7] = assay: Antibacterial activity against Escherichia coli ATCC 25922 after 24 hrs by paper disk diffusion technique; format: functional
Outline: (§4)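 Paper disc diffusion. Nutrient agar autoclaved 120 °C, 30 min, then inoculated at 40–50 °C with 1 ml/100 ml of a 10⁵ cfu/ml suspension matched to McFarland standard and poured to 3–4 mm. Discs impregnated with compound in dimethyl formamide are laid on the solidified agar. Plates are held 1 h at room temperature, then 24 h at 37 °C.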

Klebsiella pneumoniae [8] = assay: Antibacterial activity against Klebsiella pneumoniae ATCC 11298 after 24 hrs by agar streak dilution method; format: functional; conditions: ATCC 11298, 24 h; outline: as §1
Klebsiella pneumoniae [9] = assay: Antibacterial activity against Klebsiella pneumoniae ATCC 11298 after 24 hrs by paper disk diffusion technique; format: functional; outline: as §4
Bacillus cereus [10] = assay: Antibacterial activity against Bacillus cereus ATCC 11778 after 24 hrs by agar streak dilution method; format: functional; conditions: ATCC 11778, 24 h; outline: as §1
Micrococcus luteus [11] = assay: Antibacterial activity against Micrococcus luteus ATCC 4698 after 24 hrs by agar streak dilution method; format: functional; conditions: NCTC 2665, 24 h; outline: as §1
Aspergillus fumigatus [12] = assay: Antifungal activity against Aspergillus fumigatus ATCC 46645 after 48 hrs by paper disk diffusion technique; format: functional; outline: as §3
Staphylococcus aureus [13] = assay: Antibacterial activity against Staphylococcus aureus ATCC 9144 after 24 hrs by agar streak dilution method; format: functional; conditions: ATCC 9144, 24 h; outline: as §1
[14] = test system: Staphylococcus epidermidis; assay: Antibacterial activity against Staphylococcus epidermidis ATCC 155 after 24 hrs by paper disk diffusion technique; format: functional; outline: as §4
Micrococcus luteus [15] = assay: Antibacterial activity against Micrococcus luteus ATCC 4698 after 24 hrs by paper disk diffusion technique; format: functional; outline: as §4
Staphylococcus aureus [16] = assay: Antibacterial activity against Staphylococcus aureus ATCC 9144 after 24 hrs by paper disk diffusion technique; format: functional; outline: as §4
Pseudomonas aeruginosa [17] = assay: Antibacterial activity against Pseudomonas aeruginosa ATCC 2853 after 24 hrs by paper disk diffusion technique; format: functional; outline: as §4
Bacillus cereus [18] = assay: Antibacterial activity against Bacillus cereus ATCC 11778 after 24 hrs by paper disk diffusion technique; format: functional; outline: as §4
Staphylococcus aureus [19] = assay: microbe, parasite or virus in culture; conditions: ATCC 9144, 24 h, read-out: IZ
Pseudomonas aeruginosa [20] = assay: microbe, parasite or virus in culture; conditions: ATCC 2853, 24 h, read-out: IZ
Micrococcus luteus [21] = assay: Antibacterial activity against Micrococcus luteus ATCC 4698 at 100 ug/disk after 24 hrs by paper disk diffusion technique; format: functional; conditions: NCTC 2665, 24 h, read-out: IZ
Klebsiella pneumoniae [22] = assay: microbe, parasite or virus in culture; conditions: ATCC 11298, 24 h, read-out: IZ
[23] = test system: Staphylococcus epidermidis; assay: microbe, parasite or virus in culture; conditions: ATCC 155, 24 h, read-out: IZ
Escherichia coli [24] = assay: microbe, parasite or virus in culture; conditions: ATCC 25922, 24 h, read-out: IZ
Bacillus cereus [25] = assay: Antibacterial activity against Bacillus cereus ATCC 11778 at 100 ug/disk after 24 hrs by paper disk diffusion technique; format: functional; conditions: ATCC 11778, 24 h, read-out: IZ
Aspergillus fumigatus [26] = assay: Antifungal activity against Aspergillus fumigatus ATCC 46645 at 100 ug/disk after 48 hrs by paper disk diffusion technique; format: functional; conditions: ATCC 46645, 48 h, read-out: IZ
Outline: (§5)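 Paper disc diffusion: autoclaved medium at 40–50 °C was seeded at 1 ml/100 ml with a suspension of about 10⁵ cfu/ml matched to McFarland standard and poured 3–4 mm deep. Discs impregnated with compound in dimethylformamide were placed on the set medium. There was 1 h pre-incubation at room temperature, then 48 h at 37 °C. Ketoconazole disc served as reference.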

Aspergillus niger [27] = assay: Antifungal activity against Aspergillus niger ATCC 9029 at 100 ug/disk after 48 hrs by paper disk diffusion technique; format: functional; conditions: ATCC 9029, 48 h, read-out: IZ; outline: as §5

| Compound | MIC (Pseudomonas aeruginosa [1]) [µg/mL] | MIC (Aspergillus niger [2]) [µg/mL] | inhibition zone (IZ) (Aspergillus niger [3]) [mm] | MIC (Escherichia coli [4]) [µg/mL] | MIC (Aspergillus fumigatus [5]) [µg/mL] | MIC [6] [µg/mL] | inhibition zone (IZ) (Escherichia coli [7]) [mm] | MIC (Klebsiella pneumoniae [8]) [µg/mL] | inhibition zone (IZ) (Klebsiella pneumoniae [9]) [mm] | MIC (Bacillus cereus [10]) [µg/mL] | MIC (Micrococcus luteus [11]) [µg/mL] | inhibition zone (IZ) (Aspergillus fumigatus [12]) [mm] | MIC (Staphylococcus aureus [13]) [µg/mL] | inhibition zone (IZ) [14] [mm] | inhibition zone (IZ) (Micrococcus luteus [15]) [mm] | inhibition zone (IZ) (Staphylococcus aureus [16]) [mm] | inhibition zone (IZ) (Pseudomonas aeruginosa [17]) [mm] | inhibition zone (IZ) (Bacillus cereus [18]) [mm] | further results |
| --- | --- | --- | --- | --- | --- | --- | --- | --- | --- | --- | --- | --- | --- | --- | --- | --- | --- | --- | --- |
| O=c1c2cc(Br)cc(Br)c2nc(-c2ccccc2)n1/N=C/c1ccc([N+](=O)[O-])cc1 | 34.2 (≈ 64.8 µM) | 14.4 (≈ 27.3 µM) | 24 | 30.2 (≈ 57.2 µM) | 10.9 (≈ 20.6 µM) | 21.8 (≈ 41.3 µM) | 23 | 35.7 (≈ 67.6 µM) | 20 | 32.8 (≈ 62.1 µM) | 27.4 (≈ 51.9 µM) | 25 | 22.4 (≈ 42.4 µM) | 22 | 23 | 22 | 21 | 20 |  |
| O=C(O)c1cn(C2CC2)c2cc(N3CCNCC3)c(F)cc2c1=O [CIPROFLOXACIN] |  |  |  |  |  | 0.39 (≈ 1.18 µM) |  | 0.1 (≈ 0.302 µM) |  | 0.3 (≈ 0.905 µM) | 0.1 (≈ 0.302 µM) |  | 0.2 (≈ 0.604 µM) |  |  |  |  |  | zone of inhibition at 100 µg/disc (Staphylococcus aureus [19]): 29 mm; zone of inhibition at 100 µg/disc (Pseudomonas aeruginosa [20]): 33 mm; zone of inhibition at 100 µg/disc (Micrococcus luteus [21]): 30 mm; zone of inhibition at 100 µg/disc (Klebsiella pneumoniae [22]): 33 mm; zone of inhibition at 100 µg/disc [23]: 31 mm; zone of inhibition at 100 µg/disc (Escherichia coli [24]): 32 mm; zone of inhibition at 100 µg/disc (Bacillus cereus [25]): 29 mm |
| CC(=O)N1CCN(c2ccc(OCC3COC(Cn4ccnc4)(c4ccc(Cl)cc4Cl)O3)cc2)CC1 (stereo not drawn) [KETOCONAZOLE] |  | 6.1 (≈ 11.5 µM) |  |  | 0.23 (≈ 0.433 µM) |  |  |  |  |  |  |  |  |  |  |  |  |  | zone of inhibition at 100 µg/disc (Aspergillus fumigatus [26]): 29 mm; zone of inhibition at 100 µg/disc (Aspergillus niger [27]): 30 mm |
| COc1cc(/C=N/n2c(-c3ccccc3)nc3c(Br)cc(Br)cc3c2=O)ccc1O | 33.4 (≈ 63.1 µM) | 12.7 (≈ 24 µM) | 24 | 31.2 (≈ 59 µM) | 15.2 (≈ 28.7 µM) | 24.2 (≈ 45.7 µM) | 24 | 28.2 (≈ 53.3 µM) | 23 | 35.1 (≈ 66.3 µM) | 28.1 (≈ 53.1 µM) | 23 | 21.6 (≈ 40.8 µM) | 23 | 24 | 23 | 19 | 17 |  |
| COc1ccc(/C=N/n2c(-c3ccccc3)nc3c(Br)cc(Br)cc3c2=O)cc1 | 36.2 (≈ 70.5 µM) | 10.1 (≈ 19.7 µM) | 23 | 29.9 (≈ 58.3 µM) | 12.3 (≈ 24 µM) | 22.2 (≈ 43.3 µM) | 19 | 33.4 (≈ 65.1 µM) | 20 | 31.9 (≈ 62.2 µM) | 34.2 (≈ 66.6 µM) | 24 | 32.1 (≈ 62.6 µM) | 20 | 18 | 19 | 16 | 19 |  |
| O=c1c2cc(Br)cc(Br)c2nc(-c2ccccc2)n1/N=C/c1ccccc1O | 37.2 (≈ 74.5 µM) | 12.2 (≈ 24.4 µM) | 22 | 20.4 (≈ 40.9 µM) | 13.6 (≈ 27.2 µM) | 21.3 (≈ 42.7 µM) | 22 | 24.3 (≈ 48.7 µM) | 22 | 19.9 (≈ 39.9 µM) | 28.2 (≈ 56.5 µM) | 23 | 21.8 (≈ 43.7 µM) | 24 | 18 | 20 | 17 | 21 |  |
